Experimental data: the array DNA melting data of Ke et al. (doi:10.1101/2024.01.08.574731)

Experiments:
[1] = folding enthalpy; higher = less favourable; fluorescence melt of hairpins on a sequencing array, two-state fit; conditions: sodium 0.088 M
In short: (§1)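 With Cy3 and quencher oligos annealed, library hairpins on a sequenced MiSeq flow cell were imaged for Cy3 fluorescence in 50 mM Na-HEPES pH 8.0, 25 mM NaCl, in 2.5 °C steps up to 60 °C. Melting temperature and folding enthalpy were derived from bootstrapped two-state fits of signals normalised to pre-quench Cy3 and to control constructs. Four replicates were combined by inverse variance, with fitted temperatures raised by 9.35 °C to match UV melts.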

[2] = melting temperature; fluorescence melt of hairpins on a sequencing array, two-state fit, raised by 9.35 °C to match UV melts; conditions: sodium 0.088 M
In short: as §1

Row | Sequence | folding enthalpy [1] [kcal/mol] | Tm [2] [°C]
1 | GGATTCGAAAGAACCTCC ((((((....)))..))) | -16.7 | 37.8
2 | GATCAGGCCTCTGATC ((((((....)))))) | -49.2 | 52.1
3 | GAGAGGCGAAAGCCCTC (((.(((....)))))) | -14.2 | 55.7
4 | GCGTCCCCACGC ((((....)))) | -21 | 51.1
5 | GATCCGGACACGGATC ((((((....)))))) | -43.2 | 66
6 | GGCCCCGAAAGGGAAGCC ((((((....)))..))) | -28.2 | 55.4
7 | GGACATGGAAACATGTTC (.(((((....))))).) | -27.6 | 47.4
8 | GATCCGATAGCGGATC ((((((....)))))) | -38.9 | 54.3
9 | GCGCGCGAAAGCGGTCGC ((((((....)))..))) | -16.1 | 63.6
10 | GCTAGCGGAAACACTAGC (((((.(....).))))) | -32.2 | 45.7
11 | GTCAACGAAAGTTTAGAC ((((((....)))..))) | -16.1 | 31.3
12 | GGAAGCGAAAGCTTCTCC ((((((....)))..))) | -9.47 | 53.3
13 | GATCACCTGTGTGATC ((((((....)))))) | -37.8 | 57
14 | GATCTTTGCCAAGATC ((((((....)))))) | -29.7 | 42.5
15 | GCGTCTGAACGC ((((....)))) | -25.2 | 54
16 | GCCGGGCGAAAGCTCCGC ((.(.((....)).).)) | -13.1 | 45.2
17 | GCACGGCGAAAGCCCCGC ((..(((....)))..)) | -8.33 | 32.2
18 | GCAGCTCGAAAGAGATGC (((.(((....))).))) | -42.1 | 68.6
19 | GTAGTATCGAAAGATTAC (((..(((....)))))) | -12.9 | 26.1
20 | GATCTGATTGCAGATC ((((((....)))))) | -29.1 | 48.2
21 | GCCTCCTCGAAAGAGGGC (((..(((....)))))) | -9.35 | 43.9
22 | CGAGAGAAATCTCG (((((....))))) | -23.9 | 47.5
23 | GATCCATGCCTGGATC ((((((....)))))) | -36.2 | 51.6
24 | GCAAAGCGAAAGCTTGC (((.(((....)))))) | -23.8 | 64.5

Row | Sequence | folding enthalpy [1] [kcal/mol] | Tm [2] [°C]
25 | GCACCGCGAAAGCGTGC (((.(((....)))))) | -19 | 63.8
26 | GGCAATCGAAAGATCGCC (((.(((....))).))) | -34.7 | 51
27 | GTCATGGGAAACTATGGC (.(((.(....).))).) | -22.4 | 32.1
28 | GCGTAAGGAAACTTGTGC ((..(((....)))..)) | -10.8 | 29.7
29 | GCCATGCGAAAGCTTTGC ((.(.((....)).).)) | -11.7 | 36.1
30 | CGTATGAAAATACG (((((....))))) | -24.1 | 47.4
31 | GTGCTTGGAAACAAACAC (((.(((....))).))) | -28.9 | 39.1
32 | GCAGACGGAAACGTCCAC (..((((....))))..) | -9.46 | 32.1
33 | GCCACCGAAAGGTAGGGC ((((((....)))..))) | -27.6 | 52.7
34 | GGTCACCGAAAGGTCACC (((.(((....))).))) | -25.6 | 43.9
35 | GAATCACGAAAGTGGTTC (((.(((....))).))) | -40.3 | 53.2
36 | GCAGACGGAAACATCCGC ((.((.(....).)).)) | -13.3 | 26.5
37 | GGTTAGGGAAACCTAATC (.(((((....))))).) | -27.7 | 37.9
38 | GATCCTGCTAGGATC ((((((...)))))) | -34 | 54.8
39 | GATCTGATTACAGATC ((((((....)))))) | -40.5 | 50
40 | GCTTAGCGAAAGCTTTGC ((..(((....)))..)) | -14.8 | 44.3
41 | GATCAAGGATTTGATC ((((((....)))))) | -29.8 | 49.1
42 | GCTGGGAAACCAGC (((((....))))) | -29.9 | 65.4
43 | GACTTTGGAAACAGAGTC ((((.((....)).)))) | -31.1 | 38.1
44 | GGATTGAAAAATCC (((((....))))) | -21.7 | 44.5
45 | GGTGGTGGAAACACTGCC ((..(((....)))..)) | -25.5 | 47.2
46 | GCGGCGATCCGC ((((....)))) | -16.7 | 54
47 | GATCATCATAATGATC ((((((....)))))) | -36.3 | 47.1
48 | GACATACGAAAGTAGGTC (((.(((....))).))) | -39.1 | 52.7

Row | Sequence | folding enthalpy [1] [kcal/mol] | Tm [2] [°C]
49 | GATCGGGCGGCCGATC ((((((....)))))) | -57.9 | 61.8
50 | GATCTGGCGGCAGATC ((((((....)))))) | -53.2 | 53.3
51 | GCACTGCGAAAGCGCTGC (((..((....))..))) | -20.6 | 42.6
52 | GATCCTATTTAGGATC ((((((....)))))) | -40.6 | 54.4
53 | GCCTAGCGAAAGCTGGC (((.(((....)))))) | -29.2 | 64.8
54 | GATCACGATGTGATC ((((((...)))))) | -30.8 | 58.5
55 | GATCTCCCTAGAGATC ((((((....)))))) | -36.2 | 55.7
56 | GCCCGCTCGAAAGAGGGC (((..(((....)))))) | -40.6 | 54.6
57 | GCTTAGCGAAAGCCGAGC (((..((....))..))) | -15.8 | 42
58 | GAACCACCGAAAGGTTTC (((..(((....)))))) | -9.16 | 22.3
59 | GTAGGTGGAAACGCCTAC (((((.(....).))))) | -32.8 | 51.9
60 | GGTTTCGAAAGAACACC ((((((....))).))) | -26.8 | 37.6
61 | CGTCCGGAAACGGATACG ((((((....)))..))) | -18.1 | 40
62 | GTGGACGAAAGTCCCAC ((((((....))).))) | -12.1 | 48.8
63 | GTAACGGAAACGTTAC ((((((....)))))) | -40.2 | 56.3
64 | GTGGTCGAAAGACCTCAC ((((((....)))..))) | -10.7 | 38
65 | GATAAGCGAAAGCTCATC (((.(((....))).))) | -15.9 | 33.8
66 | GTTACGGGAAACCGTGAC ((.((((....)))).)) | -29.8 | 49.8
67 | GCTGCTGCGAAAGCAAGC (((..(((....)))))) | -11.7 | 54.1
68 | GATAACACGAAAGTGATC (((..(((....)))))) | -10.1 | 24.9
69 | CTCGTGAAAACGAG (((((....))))) | -21.4 | 53.5
70 | GGCACAGGAAACTGTACC ((.((((....)))).)) | -29.6 | 44.3
